Test results taken from ChEMBL document CHEMBL4020721 (Eur J Med Chem, 2017).

Assays:
[1] = biological target: Hepatocyte growth factor receptor (Homo sapiens, UniProt P08581); assay: Inhibition of c-MET (unknown origin) using TK substrate-biotin peptide as substrate preincubated for 5 to 10 mins followed by ATP addition measured after 30 mins by HTRF assay
CYP2C19 [2] = biological target: T1, CYP2C19 (Homo sapiens, UniProt P33261); assay: Time dependent irreversible inhibition of CYP2C19 in human liver microsomes at 10 uM preincubated with compound followed by NADPH addition by LC-MS/MS analysis; type: ADME
T1 sequence (P33261 whole entry): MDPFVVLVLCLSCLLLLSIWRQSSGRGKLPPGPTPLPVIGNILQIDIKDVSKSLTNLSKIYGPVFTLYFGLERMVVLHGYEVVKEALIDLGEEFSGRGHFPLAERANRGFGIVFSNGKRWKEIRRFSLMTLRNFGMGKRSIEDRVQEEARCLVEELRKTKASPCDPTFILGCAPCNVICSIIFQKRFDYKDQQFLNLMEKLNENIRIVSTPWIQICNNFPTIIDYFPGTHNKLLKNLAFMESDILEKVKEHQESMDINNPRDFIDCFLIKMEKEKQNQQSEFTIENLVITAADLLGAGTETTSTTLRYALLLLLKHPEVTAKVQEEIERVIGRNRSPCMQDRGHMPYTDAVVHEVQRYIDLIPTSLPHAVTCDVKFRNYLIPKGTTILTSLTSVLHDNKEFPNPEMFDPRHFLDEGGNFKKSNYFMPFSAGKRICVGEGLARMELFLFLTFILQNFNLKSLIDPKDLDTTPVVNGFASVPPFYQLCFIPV
In short: (§1)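 HLM (0.2 mg/ml) with 10 µM compound were preincubated 0, 5, 10 or 20 min at 37°C with 1 mM NADPH or PBS. Substrate cocktail (halved concentrations) plus NADPH was then added for 10 min. Metabolites were measured by LC-MS/MS. Kobs is the slope of relative activity versus preincubation time.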

CYP1A2 [3] = biological target: T2, CYP1A2 (Homo sapiens, UniProt P05177); assay: Time dependent irreversible inhibition of CYP1A2 in human liver microsomes at 10 uM preincubated with compound followed by NADPH addition by LC-MS/MS analysis; type: ADME; settings: liver microsomes; in short: as §1
T2 sequence (P05177 whole entry): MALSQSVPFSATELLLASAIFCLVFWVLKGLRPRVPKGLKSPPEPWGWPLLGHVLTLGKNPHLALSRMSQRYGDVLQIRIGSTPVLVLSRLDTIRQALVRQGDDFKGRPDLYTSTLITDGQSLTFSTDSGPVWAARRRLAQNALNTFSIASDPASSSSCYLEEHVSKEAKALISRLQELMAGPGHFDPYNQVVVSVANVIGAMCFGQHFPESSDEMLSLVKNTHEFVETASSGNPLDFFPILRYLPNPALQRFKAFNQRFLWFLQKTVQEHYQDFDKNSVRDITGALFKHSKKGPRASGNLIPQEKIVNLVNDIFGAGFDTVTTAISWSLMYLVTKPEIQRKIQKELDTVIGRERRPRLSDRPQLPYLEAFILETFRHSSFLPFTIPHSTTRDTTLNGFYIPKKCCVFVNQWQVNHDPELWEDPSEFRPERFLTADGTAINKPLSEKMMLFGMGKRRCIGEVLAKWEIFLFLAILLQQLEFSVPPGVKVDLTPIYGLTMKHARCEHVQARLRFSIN

NCI-H1993 = assay: Growth inhibition of human NCI-H1993 cells after 72 hrs by CCK-8 assay; type: functional, cell-based; settings: Homo sapiens, NCI-H1993, 72 h
[4] = Intrinsic clearance in monkey liver microsomes assessed per mg protein at 1 uM preincubated for 5 mins followed by NADPH addition measured after 5 to 30 mins by LC-MS/MS analysis; settings: liver microsomes; read-out: CLH
[5] = Drug recovery in human liver microsomes at 1 uM measured after 30 mins by LC-MS/MS analysis; type: ADME, microsome; settings: liver microsomes, read-out: Drug recovery
In short: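 Liver microsomes (0.5 mg/ml) were incubated with 1 µM compound at 37°C in 100 mM phosphate buffer pH 7.4 without NADPH for 30 min. Reactions were quenched with acetonitrile/tinidazole internal standard and analysed by LC-MS/MS. Recovery (%) was taken from the compound/internal standard peak area ratio.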

[6] = Drug recovery in monkey liver microsomes at 1 uM measured after 30 mins by LC-MS/MS analysis
[7] = Intrinsic clearance in rat liver microsomes assessed per mg protein at 1 uM preincubated for 5 mins followed by NADPH addition measured after 5 to 30 mins by LC-MS/MS analysis; type: ADME, microsome; settings: read-out: CLH
In short: (§2)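 Microsomes (0.5 mg/ml) with 1 µM compound were preincubated 5 min at 37°C in 100 mM phosphate buffer pH 7.4, then started with 1 mM NADPH. Samples were taken at 0, 5, 10 and 30 min, quenched with acetonitrile/tinidazole and run by LC-MS/MS. CLint = k / microsomal protein concentration. Midazolam was the positive control.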

CYP2D6 [8] = biological target: T3, CYP2D6 (Homo sapiens, UniProt P10635); assay: Time dependent irreversible inhibition of CYP2D6 in human liver microsomes at 10 uM preincubated with compound followed by NADPH addition by LC-MS/MS analysis; type: ADME; settings: liver microsomes; in short: as §1
T3 sequence (P10635 whole entry): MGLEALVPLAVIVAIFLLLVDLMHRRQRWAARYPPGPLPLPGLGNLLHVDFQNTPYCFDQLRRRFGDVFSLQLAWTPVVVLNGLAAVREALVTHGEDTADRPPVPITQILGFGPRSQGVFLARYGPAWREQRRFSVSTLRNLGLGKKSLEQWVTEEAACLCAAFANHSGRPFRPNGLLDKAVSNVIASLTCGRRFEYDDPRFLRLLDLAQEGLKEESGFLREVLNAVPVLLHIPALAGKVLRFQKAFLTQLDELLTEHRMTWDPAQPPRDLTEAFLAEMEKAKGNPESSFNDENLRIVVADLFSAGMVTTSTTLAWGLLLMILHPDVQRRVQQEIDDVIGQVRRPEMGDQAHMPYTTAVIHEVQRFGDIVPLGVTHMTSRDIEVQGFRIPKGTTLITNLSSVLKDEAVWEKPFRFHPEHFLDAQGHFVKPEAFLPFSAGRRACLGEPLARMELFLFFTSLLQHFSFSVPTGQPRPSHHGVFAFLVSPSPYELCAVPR

CYP2C9 [9] = biological target: T4, CYP2C9 (Homo sapiens, UniProt P11712); assay: Time dependent irreversible inhibition of CYP2C9 in human liver microsomes at 10 uM preincubated with compound followed by NADPH addition by LC-MS/MS analysis; type: ADME; settings: liver microsomes; in short: as §1
T4 sequence (P11712 whole entry): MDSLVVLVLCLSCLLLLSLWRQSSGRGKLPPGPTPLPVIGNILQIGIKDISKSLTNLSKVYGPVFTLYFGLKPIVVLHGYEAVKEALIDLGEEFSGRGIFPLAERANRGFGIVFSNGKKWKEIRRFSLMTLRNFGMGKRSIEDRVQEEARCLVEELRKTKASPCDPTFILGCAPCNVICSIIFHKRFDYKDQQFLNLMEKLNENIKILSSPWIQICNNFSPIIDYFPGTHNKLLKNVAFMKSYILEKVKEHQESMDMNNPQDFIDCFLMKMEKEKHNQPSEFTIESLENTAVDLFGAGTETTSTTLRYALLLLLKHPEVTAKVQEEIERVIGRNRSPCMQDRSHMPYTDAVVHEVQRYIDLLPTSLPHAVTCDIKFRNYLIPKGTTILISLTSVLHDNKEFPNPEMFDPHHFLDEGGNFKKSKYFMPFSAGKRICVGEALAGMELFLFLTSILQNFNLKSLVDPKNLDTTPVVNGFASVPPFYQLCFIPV

Cytochrome P450 3A4 [10] = biological target: T5, Cytochrome P450 3A4 (Homo sapiens, UniProt P08684); assay: (§3) Reversible inhibition of CYP3A4 in human liver microsomes at 10 uM after 20 mins in presence of NADPH by LC-MS/MS analysis; type: ADME; settings: microsomes, 20 min, 10 µM
T5 sequence (P08684 whole entry): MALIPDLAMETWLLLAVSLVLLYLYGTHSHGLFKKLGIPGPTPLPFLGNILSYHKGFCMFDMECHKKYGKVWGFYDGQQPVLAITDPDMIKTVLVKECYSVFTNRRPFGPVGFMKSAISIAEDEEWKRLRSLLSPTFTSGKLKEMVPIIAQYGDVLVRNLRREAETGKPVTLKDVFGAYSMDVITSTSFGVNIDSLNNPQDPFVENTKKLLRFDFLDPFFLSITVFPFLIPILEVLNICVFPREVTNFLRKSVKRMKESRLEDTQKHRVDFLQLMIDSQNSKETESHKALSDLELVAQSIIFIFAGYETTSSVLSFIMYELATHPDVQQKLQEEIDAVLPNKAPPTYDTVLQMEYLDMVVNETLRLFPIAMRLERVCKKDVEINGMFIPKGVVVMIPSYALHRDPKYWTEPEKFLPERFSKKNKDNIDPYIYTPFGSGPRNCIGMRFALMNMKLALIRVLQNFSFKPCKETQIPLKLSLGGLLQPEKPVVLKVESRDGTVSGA

[11] = Intrinsic clearance in human liver microsomes assessed per mg protein at 1 uM preincubated for 5 mins followed by NADPH addition measured after 5 to 30 mins by LC-MS/MS analysis; type: ADME, microsome; settings: read-out: CLH; in short: as §2
SNU-5 = assay: Growth inhibition of human SNU5 cells after 72 hrs by CCK-8 assay; type: functional, cell-based; settings: Homo sapiens, SNU-5, 72 h
CYP3A4 [12] = biological target: T6, CYP3A4 (Homo sapiens, UniProt P08684); assay: (§4) Time dependent irreversible inhibition of CYP3A4 in human liver microsomes at 10 uM preincubated with compound followed by NADPH addition by LC-MS/MS analysis; type: ADME; settings: liver microsomes; in short: as §1
T6 sequence (P08684 whole entry): as above

[13] = Drug recovery in rat liver microsomes at 1 uM measured after 30 mins by LC-MS/MS analysis; type: ADME, microsome; settings: liver microsomes, read-out: Drug recovery
CYP2D6 [14] = biological target: T3, CYP2D6; assay: Reversible inhibition of CYP2D6 in human liver microsomes at 10 uM after 20 mins in presence of NADPH by LC-MS/MS analysis; type: ADME; settings: liver microsomes
CYP3A4 [15] = biological target: T6, CYP3A4; assay: as §3; type: ADME; settings: liver microsomes
CYP2C9 [16] = biological target: T4, CYP2C9; assay: (§5) Reversible inhibition of CYP2C9 in human liver microsomes at 10 uM after 20 mins by in presence of NADPH LC-MS/MS analysis; type: ADME; settings: liver microsomes
CYP2C19 [17] = biological target: T1, CYP2C19; assay: (§6) Reversible inhibition of CYP2C19 in human liver microsomes at 10 uM after 20 mins in presence of NADPH by LC-MS/MS analysis; type: ADME; settings: liver microsomes
CYP1A2 [18] = biological target: T2, CYP1A2; assay: Reversible inhibition of CYP1A2 in human liver microsomes at 10 uM after 20 mins in presence of NADPH by LC-MS/MS analysis; type: ADME
Cytochrome P450 2C9 = Cytochrome P450 2C9 (Homo sapiens, UniProt P11712); assay: as §5; type: ADME; settings: microsomes, 20 min, 10 µM
Cytochrome P450 2C9, sequence (P11712 whole entry): as the sequence (P11712 whole entry) above

Cytochrome P450 2C19 = Cytochrome P450 2C19 (Homo sapiens, UniProt P33261); assay: as §6; type: ADME; settings: microsomes, 20 min, 10 µM
Cytochrome P450 2C19, sequence (P33261 whole entry): as the sequence (P33261 whole entry) above

Cytochrome P450 3A4 [19] = biological target: T5, Cytochrome P450 3A4; assay: as §4; type: ADME; settings: microsomes, 10 µM; in short: as §1

Hepatocyte growth factor receptor, sequence (P08581 whole entry): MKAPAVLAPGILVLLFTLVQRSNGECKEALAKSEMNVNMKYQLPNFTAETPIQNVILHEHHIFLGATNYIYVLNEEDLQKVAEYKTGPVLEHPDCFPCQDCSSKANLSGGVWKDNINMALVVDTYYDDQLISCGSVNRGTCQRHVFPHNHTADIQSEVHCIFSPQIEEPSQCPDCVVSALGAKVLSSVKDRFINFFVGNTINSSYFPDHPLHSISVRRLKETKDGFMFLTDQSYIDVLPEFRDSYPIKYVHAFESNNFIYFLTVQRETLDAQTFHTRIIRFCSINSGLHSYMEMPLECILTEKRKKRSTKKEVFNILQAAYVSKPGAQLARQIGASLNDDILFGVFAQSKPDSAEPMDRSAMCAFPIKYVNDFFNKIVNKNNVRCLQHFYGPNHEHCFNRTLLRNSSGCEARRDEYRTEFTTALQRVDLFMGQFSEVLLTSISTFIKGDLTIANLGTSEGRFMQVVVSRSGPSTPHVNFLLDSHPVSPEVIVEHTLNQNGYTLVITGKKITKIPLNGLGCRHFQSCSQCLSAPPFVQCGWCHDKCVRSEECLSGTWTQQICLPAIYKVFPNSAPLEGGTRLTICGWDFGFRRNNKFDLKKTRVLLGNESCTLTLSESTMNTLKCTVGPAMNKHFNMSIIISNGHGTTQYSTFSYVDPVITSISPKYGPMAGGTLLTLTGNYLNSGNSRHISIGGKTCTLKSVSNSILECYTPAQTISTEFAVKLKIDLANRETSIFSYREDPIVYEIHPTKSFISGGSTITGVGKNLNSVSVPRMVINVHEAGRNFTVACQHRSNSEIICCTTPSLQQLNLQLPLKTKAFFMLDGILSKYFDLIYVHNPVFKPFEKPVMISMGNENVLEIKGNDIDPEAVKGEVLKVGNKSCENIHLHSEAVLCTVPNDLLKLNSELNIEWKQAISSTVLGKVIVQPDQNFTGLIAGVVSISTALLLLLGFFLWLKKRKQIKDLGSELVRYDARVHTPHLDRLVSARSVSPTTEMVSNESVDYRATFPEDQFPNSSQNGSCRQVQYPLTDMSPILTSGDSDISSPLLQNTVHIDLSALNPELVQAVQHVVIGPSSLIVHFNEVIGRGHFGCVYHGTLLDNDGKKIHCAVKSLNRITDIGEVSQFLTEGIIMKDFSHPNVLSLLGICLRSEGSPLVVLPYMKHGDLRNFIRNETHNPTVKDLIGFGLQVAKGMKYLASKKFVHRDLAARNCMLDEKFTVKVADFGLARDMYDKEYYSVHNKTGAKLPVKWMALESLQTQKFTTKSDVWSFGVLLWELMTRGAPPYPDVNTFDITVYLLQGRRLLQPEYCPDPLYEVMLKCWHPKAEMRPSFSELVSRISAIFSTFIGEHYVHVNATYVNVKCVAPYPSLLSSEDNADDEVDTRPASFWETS

| SMILES | IC50 (NCI-H1993) [nM] | microsomal CLint at 1 µM [4] [µL/min/mg] | remaining at 0.5 h, 1 µM [5] [%] | remaining at 0.5 h, 1 µM [6] [%] | microsomal CLint at 1 µM [7] [µL/min/mg] | microsomal CLint at 1 µM [11] [µL/min/mg] | IC50 (SNU-5) [nM] | remaining at 0.5 h, 1 µM [13] [%] | other results |
| --- | --- | --- | --- | --- | --- | --- | --- | --- | --- |
| CC(c1ccc2nc(-c3cnn(C)c3)ccc2c1)n1nnc2ncc(-c3ccc(N)cc3)nc21 (stereo not given) |  |  |  |  |  |  |  |  | IC50 [1]: > 100 nM |
| CC(c1ccc2nc(-c3cnn(C)c3)ccc2c1)n1nnc2ncc(-c3cnn(C)c3)nc21 (stereo not given) |  |  |  |  |  |  |  |  | IC50 [1]: > 100 nM |
| CNC(=O)c1ccc(-c2cnc3nnn(C(C)c4ccc5ncc(-c6cnn(C)c6)cc5c4)c3n2)cc1F (stereo not given) | 0.5 | 16 | 115 | 97 | 5 | 1 | 0.6 | 114 | inhibition at 10 µM (CYP2C19 [2]): < 50%; inhibition at 10 µM (CYP1A2 [3]): < 50%; inhibition at 10 µM (CYP2D6 [8]): < 50%; inhibition at 10 µM (CYP2C9 [9]): < 50%; inhibition (INH) (Cytochrome P450 3A4 [10]): Active; inhibition at 10 µM (CYP3A4 [12]): < 50% |
| CNC(=O)c1ccc(-c2cnc3nnn(C(C)c4cc5cc(-c6cnn(C)c6)cnc5cc4F)c3n2)cc1F (stereo not given) | 1.1 | 24 | 116 | 69 | 12 | 5 | 0.6 | 111 | inhibition at 10 µM (CYP2C19 [2]): < 50%; inhibition at 10 µM (CYP1A2 [3]): < 50%; inhibition at 10 µM (CYP2D6 [8]): < 50%; inhibition at 10 µM (CYP2C9 [9]): < 50%; inhibition at 20 min, 10 µM (CYP2D6 [14]): < 50%; inhibition at 20 min, 10 µM (CYP3A4 [15]): < 50%; inhibition at 20 min, 10 µM (CYP2C9 [16]): < 50%; inhibition at 20 min, 10 µM (CYP2C19 [17]): < 50%; inhibition at 20 min, 10 µM (CYP1A2 [18]): < 50%; inhibition at 10 µM (CYP3A4 [12]): < 50% |
| CC(c1ccc2ncc(-c3ccc(F)cc3)cc2c1)n1nnc2ncc(-c3cnn(C)c3)nc21 (stereo not given) | 1.2 | 112 | 105 | 109 | 28 | 16 | 2.2 | 97 |  |
| CC(c1cc2cc(-c3ccc(F)cc3)cnc2cc1F)n1nnc2ncc(-c3cnn(C)c3)nc21 (stereo not given) | 4.1 |  |  |  |  |  | 2 |  |  |
| CC(c1c(F)cc2ncc(-c3cnn(C)c3)cc2c1F)n1nnc2ncc(-c3cnn(C)c3)nc21 (stereo not given) | 0.8 | 86 | 91 | 75 | 22 | 17 | 1.3 | 94 | inhibition (INH) (Cytochrome P450 2C9): Active; inhibition (INH) (Cytochrome P450 2C19): Active; TDI (Cytochrome P450 3A4 [19]): Active |
| CNC(=O)c1ccc(-c2cnc3nnn(C(C)c4ccc5ncc(-c6ccc(F)cc6)cc5c4)c3n2)cc1F (stereo not given) | 4.2 | 119 | 104 | 93 | 57 | 15 | 3.7 | 97 |  |
| CC(c1c(F)cc2ncc(-c3ccc(F)cc3)cc2c1F)n1nnc2ncc(-c3cnn(C)c3)nc21 (stereo not given) | 2.6 |  |  |  |  |  | 2.2 |  |  |
